UHRF1 MBD2 ctr – UHRF1 methylated DNA binding inhibitors, primary screen, counter-screen for MBD2 inhibitor project, biochemical, TR-FRET, human UHRF1, single concentration; E3 ubiquitin-protein ligase UHRF1 (Homo sapiens), Q96T88; UHRF1 binding to methylated oligo; inhibition, % at 4.4 µM; 0.75% of 370,000 active; in the data active = inhibition above about 21%;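 also: UHRF1 SRA domain binding a hemimethylated CpG hairpin DNA probe; 0% = median of test compound wells and 100% = reference inhibitor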
Target sequence (Q96T88 whole entry, looked up, the tested form may be a part): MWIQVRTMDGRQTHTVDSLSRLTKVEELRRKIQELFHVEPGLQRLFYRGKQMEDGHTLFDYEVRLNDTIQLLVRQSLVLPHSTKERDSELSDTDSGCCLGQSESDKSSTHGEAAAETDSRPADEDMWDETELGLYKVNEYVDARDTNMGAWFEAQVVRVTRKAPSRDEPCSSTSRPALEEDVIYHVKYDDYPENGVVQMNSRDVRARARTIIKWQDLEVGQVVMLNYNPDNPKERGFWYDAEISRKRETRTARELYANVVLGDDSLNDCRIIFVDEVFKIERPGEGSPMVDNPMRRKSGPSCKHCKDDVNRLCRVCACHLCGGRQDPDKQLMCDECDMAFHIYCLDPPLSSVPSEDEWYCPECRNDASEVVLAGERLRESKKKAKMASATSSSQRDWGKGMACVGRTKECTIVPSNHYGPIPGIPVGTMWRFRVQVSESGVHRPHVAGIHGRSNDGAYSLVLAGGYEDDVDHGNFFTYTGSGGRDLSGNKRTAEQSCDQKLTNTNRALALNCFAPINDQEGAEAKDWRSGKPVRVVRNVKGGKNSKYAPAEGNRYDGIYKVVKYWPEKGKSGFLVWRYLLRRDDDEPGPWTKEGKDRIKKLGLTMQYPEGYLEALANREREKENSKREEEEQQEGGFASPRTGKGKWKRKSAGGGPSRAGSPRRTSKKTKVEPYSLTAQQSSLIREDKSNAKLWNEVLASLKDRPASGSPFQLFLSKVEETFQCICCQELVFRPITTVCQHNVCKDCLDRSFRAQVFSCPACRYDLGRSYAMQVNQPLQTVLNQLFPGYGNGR
LEDGF integ inh – blockers of LEDGF/p75-dependent integrase strand transfer – biochemical, TR-FRET, high throughput, primary screen; inhibition, % at 3.7 µM; TR-FRET IN-LEDGF/p75 DNA integration, Eu/Cy5; HIV-1 integrase (with human LEDGF/p75); AID 743269, 2014; 0.64% of 370,000 active;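 active = inhibition above the screen-wide mean plus 3 SD, cut at about 13% in these data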;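 also: signal is the Cy5 over europium emission ratio at 671 and 618 nm; 0% = plate median of compound wells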
Tn7 DDE FP – inhibitors of Tn7 peptide binding to fibrin DD(E), primary screen, biochemical, fluorescence polarization, human fibrin, Tn7 probe; Fibrinogen beta chain (Homo sapiens), P02675; FP displacement of FITC-Tn7 peptide from fibrin DD(E); 0% = median of compound wells per plate; 0.13% of 370,000 active; inhibition, % at 8.3 µM;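 active = inhibition above the mean of compounds falling within the control limits plus 3 SD of them, cut at about 14% in these data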;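 also: 0% = plate median of compound wells and 100% = 10 µM Aha-Tn7 peptide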
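Measure: % inhibition scaled between sample-field median and high-control FP; Test system: human fibrin DD(E); Quantity: 2 µM final DD(E) protein; Doses: one dose, 8.3 µM nominal; Schedule: compound with protein 10 min, then 3 h after probe, room temperature; Detection: fluorescence polarization; Medium: Tris buffer with calcium and detergent, pH 7.8.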
Tn6 DDE FP – inhibitors of Tn6 peptide binding to fibrin DD(E), primary screen, biochemical, fluorescence polarization, human fibrin, Tn6 probe. Fibrinogen beta chain (Homo sapiens), P02675. Fibrin DD(E) TRITC-Tn6 fluorescence polarization displacement. inhibition, % at 8.3 µM. 0.21% of 370,000 active. AID 720509, 2013;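 active = inhibition above a per-campaign cutoff: mean of compounds within control limits plus 3 SD, cut at about 15% in these data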;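 also: 0% = median of all compound wells on the plate and 100% = blocking peptide control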
MBD2 inh – inhibitors of MBD2 binding to methylated DNA, primary screen, biochemical, TR-FRET, DNA-binding domain, human. Methyl-CpG-binding domain protein 2 (Homo sapiens), Q9UBB5. MBD2 binding to methylated oligonucleotide. inhibition, % at 4.4 µM. 0.31% of 370,000 active. AID 686964, 2013; in the data active = inhibition above about 13%
TDP2 inh – human TDP2 enzyme inhibitors, primary screen, biochemical, epi absorbance, recombinant enzyme; T5PNP hydrolysis, p-nitrophenol absorbance 415 nm; 0.34% of 370,000 active; inhibition, % at 12.8 µM; Tyrosyl-DNA phosphodiesterase 2 (Homo sapiens), O95551;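 active = inhibition above the mean of all tested compounds plus 3 SD, set per campaign, cut at about 25% in these data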;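 also: 0% = DMSO with enzyme and 100% = buffer with substrate but no TDP2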
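Test system: human TDP2 enzyme; Input: 120 nM TDP2 per well; Buffer or medium: Mg2+-containing Tris-HCl buffer, pH 7.5; Reagent: 5 mM T5PNP; Dosing: 12.8 µM single point, 1% DMSO; Incubation: reaction 2 h, 37 °C; Detection: p-Nitrophenol epi absorbance; Read-out: % inhibition relative to enzyme-containing and enzyme-free wells; Replicates: single well per compound.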
TDP2 inh conf – human TDP2 enzyme inhibitors, retest, confirmation, biochemical, epi absorbance, recombinant enzyme; 22% of 1,100 active; absorbance read-out; shares compounds with TDP2 inh; inhibition, % at 12.8 µM; in the data active = inhibition above about 25%;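 also: 0% = vehicle with enzyme and 100% = no enzyme buffer only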
IN multimer up – HIV-1 IN multimer formation enhancers, counter-screen for LEDGF/p75 integration inhibitor project, biochemical, TR-FRET. activation, % at 7.7 µM. shares compounds with LEDGF integ inh. 17% of 2,000 active. TR-FRET HIV-1 integrase multimerization; in the data active = activation above about 8.9%
TRFRET interf – TR-FRET optical interference artefacts, confirmation, artefact control for LEDGF/p75-dependent integration inhibitor project, biochemical, HIV-1 IN multimerization | TR-FRET optical interference counterscreen | shares compounds with LEDGF integ inh | 2,000 tested, under 10 active | inhibition, % at 7.7 µM;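 active = inhibition above the mean over all tested compounds plus 3 SD, which no compound reached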;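 also: 0% = integrase with antibodies and DMSO and 100% = antibodies without integrase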
IN-LEDGF confirm – inhibitors of HIV-1 IN-LEDGF/p75 DNA integration, confirmation, biochemical, TR-FRET; shares compounds with LEDGF integ inh; 36% of 2,000 active; TR-FRET LEDGF/p75-dependent HIV-1 integration; inhibition, % at 3.7 µM; in the data active = inhibition above about 14%
The depositor's hits bear a star; / = no result given; ! = not active in a repeat. Hits are enriched below; roughly 1.9% of the tested compounds scored in any of these assays.

SMILES	UHRF1 MBD2 ctr	LEDGF integ inh	Tn7 DDE FP	Tn6 DDE FP	MBD2 inh	TDP2 inh	IN multimer up	TRFRET interf	IN-LEDGF confirm	others
Cc1ccc(NC(=O)C2CCN(S(=O)(=O)c3cnc[nH]3)CC2)cc1C	0	1	4	4	3	4	/	/	/
COc1ccc(C(=O)OCCOc2cccc(Cl)c2)cc1S(=O)(=O)N1CCOCC1	0	-4	-1	5	-1	-3	/	/	/
Cn1c(C(=O)N2CCOCC2)cc2c(=O)n3ccccc3nc21	-3	0	9	5	-8	-5	/	/	/
CSc1nc(NCCOCCO)c2sc3nc(-c4ccco4)c4c(c3c2n1)CCC4	29*	26*	-9	-7	9	-10	0	2	15*
COc1cccc(CNC(=O)C2CCCN(c3ncccn3)C2)c1OC (centres undefined)	1	-4	2	8	0	8	/	/	/
COc1ccc(CCNC(=O)Cn2c(=O)n(CCCC(=O)NCc3ccco3)c(=O)c3sccc32)cc1OC	0	3	-5	8	2	27*	/	/	/	TDP2 inh conf=3
CC(NC(=O)CCC(=O)Nc1ccccc1O)c1ccccc1 (centres undefined)	6	-4	4	0	4	13	/	/	/
Clc1ccc(CN2CCSCC2)c(Cl)c1	0	-3	-2	3	2	10	/	/	/
C[c-]1[c-](C)[c-](C)[c-](C)[c-]1C.[Fe].c1cc2nccc(N3CCCC3)[c-]2c1 (centres undefined)	14	20*!	-1	-1	5	34*	0	1	49*	TDP2 inh conf=26*!
CC(=O)Nc1nc2cc([N+](=O)[O-])ccc2s1	-4	-1	12	2	-1	35*	/	/	/	TDP2 inh conf=4
C/C(=N\Nc1nc(C)cc(C)n1)c1ccc(N2CCOCC2)cc1	-1	0	-2	9	0	9	/	/	/
COc1ccccc1C=NN=C(NN=Cc1ccccc1OC)NN=Cc1ccccc1OC	4	32*	4	-2	-2	59*	4	-13	-7	TDP2 inh conf=-5
O=C(COC(=O)c1nc(Cl)ccc1Cl)c1ccccc1Cl	-2	1	8	3	-6	29*	/	/	/	TDP2 inh conf=0
CCN1CCN(C(=O)Cn2ncc3c2-c2ccccc2OC3)CC1	5	-2	2	4	1	-4	/	/	/
COc1cccc(CC(O)CC2c3c(cc4c(c3OC)OCO4)CCN2C)c1 (centres undefined)	2	1	11	-3	-3	-2	/	/	/
COC(=O)N1C[C@H](OCc2ccc3c(c2)OCO3)[C@H]2C[C@@H]1c1ccccc1O2	-1	-1	-2	4	4	-9	/	/	/
CCOc1cc(/C=N/Nc2nnc(C)n2N)ccc1O	6	66*	-2	2	-5	48*	1	-3	-4	TDP2 inh conf=5
Oc1ccc(Cl)cc1CNc1cccc2cccnc12	-1	37*	-10	-2	-17	32*	0	1	5	TDP2 inh conf=5
CC1CC(C)CN(C(=O)C(C)N(C)CC(=O)Nc2ccccc2Cl)C1 (centres undefined)	-2	4	3	-3	-7	-9	/	/	/
CCc1nnc(N/N=C/c2c(F)cccc2Cl)n1N	7	57*	-6	-2	-2	58*	0	2	-6	TDP2 inh conf=4
O=C(Nc1cccc(OCC(=O)N2CCOCC2)c1)c1cccc(Cl)c1	-2	5	-1	10	-2	-5	/	/	/
Oc1ccc(Br)cc1CNc1cccc2cccnc12	-3	14*	-10	-7	-16	30*	2	-8	7	TDP2 inh conf=15
O=[N+]([O-])c1c(Nc2ccccn2)cc(Cl)c2nonc12	9	70*	1	10	-5	87*	2	-7	40*	TDP2 inh conf=47*
CSc1ccc(/C=N\Nc2nncn2N)cc1	15	40*	7	0	3	64*	-1	3	-5	TDP2 inh conf=6
CCOC(=O)C1CCN(S(=O)(=O)c2cc(C(=O)N3CCCCC3)ccc2OC)CC1	-1	2	0	-5	-4	25*	/	/	/	TDP2 inh conf=-1
SMILES	UHRF1 MBD2 ctr	LEDGF integ inh	Tn7 DDE FP	Tn6 DDE FP	MBD2 inh	TDP2 inh	IN multimer up	TRFRET interf	IN-LEDGF confirm	others
COC(=O)c1ccc(CN2CCC(CO)(Cc3ccccc3Cl)CC2)cc1	-1	3	7	3	5	6	/	/	/
Cc1cc(Oc2cccnc2)ccc1NC(=O)Cc1c[nH]c2ccccc12	-2	1	2	-2	2	-10	/	/	/
COCCn1c(=N)c(C(=O)NCCc2ccc(OC)cc2)cc2c(=O)n3cccc(C)c3nc21	0	2	3	-5	-11	-17	/	/	/
C=CCN1C(=O)[C@@H](CC(=O)NCc2ccc(OC)c(OC)c2)[C@]2(C(=O)OC)CCCCC=C12	2	1	3	-3	3	-2	/	/	/
Cc1[nH]n(-c2ccccc2)c(=O)c1/C=N/N1C(=O)c2ccc3c4c(ccc(c24)C1=O)CC3	-15	2	0	1	-8	28*	/	/	/	TDP2 inh conf=-9
CC(C)C[C@@H](NC(=O)OC(C)(C)C)C(=O)N1O[C@]23C=C[C@]14C[C@@H](O)CC[C@]4(C)C2CC[C@]1(C)[C@@H]([C@H](C)/C=C/[C@H](C)C(C)C)CC[C@H]13 (some centres undefined)	-3	0	-4	-5	0	10	/	/	/
